According to ChEMBL document CHEMBL3272299, “Antineoplastic agents. 1. N-Protected vinyl, 1,2-dihaloethyl, and cyanomethyl esters of phenylalanine” (J Med Chem, 1977):
Active and inactive are the calls of the source. The rule behind the calls is not given here.

Key:
Ehrlich [1] = assay: Antitumor activity against mouse EAC allografted in CF1 mouse assessed as inhibition of tumor growth at 33 mg/kg/day measured on day 7; type: functional; conditions: 168 h
Ehrlich [2] = assay: Antitumor activity against mouse EAC allografted in CF1 mouse assessed as host survival at 33 mg/kg/day measured on day 7; type: functional, organism-based
Ehrlich [3] = assay: Antitumor activity against mouse EAC allografted in CF1 mouse assessed as tumor volume at 33 mg/kg/day measured on day 7; type: functional
W256 [4] = assay: Antitumor activity against rat Walker 256 cells allografted in Sprague-Dawley rat assessed as tumor growth inhibition at 2.5 mg/kg, ip qd relative to control; type: functional; conditions: route intraperitoneal
W256 [5] = assay: Antitumor activity against rat Walker 256 cells allografted in Sprague-Dawley rat assessed as host survival days at 2.5 mg/kg, ip qd; type: functional; conditions: route intraperitoneal
In short: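 Walker 256 ascites cells were implanted ip into male Sprague-Dawley rats (75 ± 10 g). Compound in 0.05% Tween-water was given ip at 2.5 mg/kg/day, and the day of death was recorded. T/C was calculated from the mean survival time per group according to the NIH protocol. Melphalan served as the internal standard.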

[6] = Chemical stability of the compound by TLC analysis; type: physicochemical
[7] = Chemical stability of the compound assessed as optical rotation; type: physicochemical
P388 [8] = assay: Antitumor activity against mouse P388 cells allografted in DBA/2 mouse assessed as tumor growth inhibition at 20 mg/kg, ip qd relative to control; type: functional; conditions: route intraperitoneal
[9] = Acute toxicity in CF1 mouse; type: organism-based; conditions: in vivo
P388 [10] = assay: Antitumor activity against mouse P388 cells allografted in DBA/2 mouse assessed as host survival at 20 mg/kg, ip qd; type: functional; conditions: route intraperitoneal
In short: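 P388 leukaemia cells were implanted on day 0 in male DBA/2 mice (20 g). Compound was dosed ip at 20 mg/kg/day. T/C survival values were calculated according to the NIH protocol. 5-Fluorouracil served as the internal standard.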

Row | Compound | inhibition in vivo at 33 mg/kg/day (Ehrlich [1]) | Survival (Ehrlich [2]) | Activity (Ehrlich [3]) | T/C (W256 [4]) | Survival (W256 [5]) | Stability [6] | Stability [7] | T/C (P388 [8]) | LD50 [9] | Survival (P388 [10])
1 | N[C@@H](Cc1ccc(N(CCCl)CCCl)cc1)C(=O)O [MELPHALAN] | 99% | Active | 0.1 mL | 305 | 23 days | – | – | – | – | –
2 | C=COC(=O)[C@H](Cc1ccccc1)NS(=O)(=O)c1ccc(C)cc1 | 56.8% | – | 3.8 mL | – | – | Stable | Stable | – | – | –
3 | O=C(N[C@H](Cc1ccccc1)C(=O)O)OCc1ccccc1 | 0% | Active | 4.3 mL | – | – | – | – | – | – | –
4 | C#CCOC(=O)[C@H](Cc1ccccc1)NC(=O)OCc1ccccc1 | 54% | – | 3.3 mL | – | – | – | – | – | – | –
5 | O=C(N[C@@H](Cc1ccccc1)C(=O)O)c1ccccc1 | 73% | Active | 1.3 mL | – | – | – | – | – | – | –
6 | N#CCOC(=O)[C@H](Cc1ccccc1)NC(=O)OCc1ccccc1 | 99.9% | Active | 0.2 mL | 113 | 8.5 days | Stable | Stable | 82 | 440 µmol/kg | 6.6 days
7 | C=COC(=O)[C@H](Cc1ccccc1)NC(=O)c1ccccc1 | 56.8% | Active | 2.1 mL | – | – | Stable | Stable | – | – | –
8 | Sc1ncnc2nc[nH]c12 [MERCAPTOPURINE ANHYDROUS] | 99.6% | Active | 0.7 mL | – | – | – | – | 148 | – | 12 days
9 | O=C(N[C@@H](Cc1ccccc1)C(=O)OC(Cl)CCl)OCc1ccccc1 (stereo not given in full) | 93% | Active | 0.8 mL | – | – | – | – | – | 1260 µmol/kg | –
10 | O=C(O)CCCc1ccc(N(CCCl)CCCl)cc1 [CHLORAMBUCIL] | – | – | – | – | – | – | – | – | 61 µmol/kg | –
11 | C#CCN[C@@H](Cc1ccccc1)C(=O)OCC | 16% | Active | 3.7 mL | – | – | – | – | – | – | –
12 | N[C@H](CO)Cc1ccccc1 [L-PHENYLALANINOL] | 92% | – | 0.6 mL | – | – | – | – | – | 500 µmol/kg | –
13 | N#CCOC(=O)[C@H](Cc1ccccc1)NC(=O)[C@H](Cc1ccccc1)NC(=O)OCc1ccccc1 | 52% | Active | 1.5 mL | – | – | Stable | Stable | – | – | –
14 | C=COC(=O)[C@@H](N)Cc1ccccc1.Cl | 41% | – | 2.2 mL | – | – | Stable | Stable | – | – | –
15 | C=COC(=O)C(Cc1ccccc1)NC(=O)OCc1ccccc1 (racemic) | 58% | Active | 1.3 mL | – | – | Stable | Stable | – | 1540 µmol/kg | –
16 | O=C(N[C@@H](Cc1ccccc1)C(=O)O)OCc1ccccc1 | 75% | Active | 0.6 mL | – | – | – | – | – | 840 µmol/kg | –
17 | O=C(NC(Cc1ccccc1)C(=O)O)OCc1ccccc1 (racemic) | 52% | – | 2.6 mL | – | – | – | – | – | – | –
18 | C=CCOC(=O)[C@H](Cc1ccccc1)NC(=O)OCc1ccccc1 | 24% | Active | 2.6 mL | – | – | Stable | Stable | – | – | –
19 | Cl.N#CCOC(=O)[C@@H](N)Cc1ccccc1 | 9% | – | 2.5 mL | – | – | Stable | Stable | – | – | –
20 | N#CCOC(=O)[C@H](Cc1ccccc1)NC(=O)/C=C/c1ccccc1 | 27% | Active | 2.8 mL | – | – | Stable | Stable | – | – | –

Row | Compound | inhibition in vivo at 33 mg/kg/day (Ehrlich [1]) | Survival (Ehrlich [2]) | Activity (Ehrlich [3]) | T/C (W256 [4]) | Survival (W256 [5]) | Stability [6] | Stability [7] | T/C (P388 [8]) | LD50 [9] | Survival (P388 [10])
21 | N#CCOC(=O)C(Cc1ccccc1)NC(=O)OCc1ccccc1 (racemic) | 86% | Active | 0.4 mL | – | – | Stable | Stable | – | 760 µmol/kg | –
22 | Cc1ccc(S(=O)(=O)N[C@@H](Cc2ccccc2)C(=O)O)cc1 | 84% | Active | 0.5 mL | – | – | – | – | – | – | –
23 | O=C(N[C@H](Cc1ccccc1)C(=O)OC(Br)CBr)OCc1ccccc1 (stereo not given in full) | 100% | Active | 0 mL | 117 | 8.7 days | – | – | 92 | 310 µmol/kg | 7.5 days
24 | O=C(/C=C/c1ccccc1)N[C@@H](Cc1ccccc1)C(=O)O | 58% | Active | 2.1 mL | – | – | – | – | – | 740 µmol/kg | –
25 | C=CCOC(=O)C(Cc1ccccc1)NC(=O)OCc1ccccc1 (racemic) | 71% | Active | 0.6 mL | – | – | Stable | Stable | – | – | –
26 | C=COC(=O)[C@@H](Cc1ccccc1)NC(=O)OCc1ccccc1 | 36% | Active | 3.6 mL | – | – | Stable | Stable | – | 1540 µmol/kg | –
27 | C=COC(=O)[C@H](Cc1ccccc1)NC(=O)[C@H](Cc1ccccc1)NC(=O)OCc1ccccc1 | 43% | – | 2.1 mL | – | – | Stable | Stable | – | – | –
28 | CC(=O)N[C@@H](Cc1ccccc1)C(=O)OCC#N | 16% | Active | 3.9 mL | – | – | Stable | Stable | – | – | –
29 | CCOC(=O)[C@H](Cc1ccccc1)NC(=O)OCc1ccccc1 | 57% | Active | 1.5 mL | – | – | – | – | – | 1530 µmol/kg | –
30 | N#CCOC(=O)[C@H](Cc1ccccc1)NC(=O)c1ccccc1 | 47% | – | 1.8 mL | – | – | Stable | Stable | – | 360 µmol/kg | –
31 | C=COC(=O)[C@H](Cc1ccccc1)NC(=O)OCc1ccccc1 | 99.9% | Active | 0.1 mL | 226 | 18.1 days | Stable | Stable | 100 | > 6150 µmol/kg | 8.1 days
32 | N#CCOC(=O)[C@@H](Cc1ccccc1)NC(=O)OCc1ccccc1 | 72% | – | 1 mL | – | – | Stable | Stable | – | 80 µmol/kg | –
33 | Cc1ccc(S(=O)(=O)N[C@@H](Cc2ccccc2)C(=O)C(=O)CCl)cc1 | 100% | – | 0.01 mL | – | – | – | – | – | 210 µmol/kg | –
34 | O=C(N[C@H](CO)Cc1ccccc1)OCc1ccccc1 | 55% | Active | 1.3 mL | – | – | – | – | – | – | –
35 | C=COC[C@H](Cc1ccccc1)NC(=O)OCc1ccccc1 | 47% | – | 1.4 mL | – | – | Stable | Stable | – | – | –
36 | O=Cc1ccccc1 [BENZALDEHYDE] | 69% | Active | 0.8 mL | – | – | – | – | – | – | –
37 | O=C(N[C@@H](Cc1ccccc1)C(=O)N[C@@H](Cc1ccccc1)C(=O)OC(Br)CBr)OCc1ccccc1 (stereo not given in full) | 92% | Active | 0.2 mL | – | – | – | – | – | 780 µmol/kg | –
38 | CCOC(=O)[C@H](Cc1ccccc1)NC(=O)/C=C/c1ccccc1 | 0% | Active | 5 mL | – | – | – | – | – | – | –
39 | O=C(N[C@@H](Cc1ccccc1)C(=O)OC(Br)CBr)OCc1ccccc1 (stereo not given in full) | 100% | Active | 0 mL | 305 | 23 days | – | – | 83 | 150 µmol/kg | 6.7 days
40 | Cc1ccc(S(=O)(=O)N[C@@H](Cc2ccccc2)C(=O)OCC#N)cc1 | 97% | – | 0.4 mL | 113 | 8.5 days | Stable | Stable | 112 | 730 µmol/kg | 9.1 days
